Measured values from ChEMBL document CHEMBL1145823, “Docking and database screening reveal new classes of Plasmodium falciparum dihydrofolate reductase inhibitors” (J Med Chem, 2003).
In brackets after ≈: the same amount, converted by molar mass. Activity calls are given as the source filed them. No cut-off for these calls is given here.

Experiments:
[1] = target: Bifunctional dihydrofolate reductase-thymidylate synthase (Plasmodium falciparum K1) (UniProt P13922); experiment: Inhibition constant for resistant mutant PfDHFR (Plasmodium falciparum dihydrofolate reductase) at 750 uM; Inactive
Outline: (§1)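 Recombinant wild-type or mutant PfDHFR, expressed in bacteria (induction at 20 °C for 20 h) and purified on methotrexate-Sepharose. Spectrophotometric assay in 50 mM TES pH 7.0, 75 mM β-mercaptoethanol, 1 mg/mL BSA, with 100 μM each H2-folate and NADPH. Started with enzyme (0.6–1 nM). […] Ki from IC50 = Ki(1+[S]/Km), assuming competitive binding.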

[2] = target: Bifunctional dihydrofolate reductase-thymidylate synthase (Plasmodium falciparum K1) (UniProt P13922); experiment: Inhibition constant against wild-type PfDHFR (Plasmodium falciparum dihydrofolate reductase) at 750 uM; Inactive; outline: as §1
[3] = target: Bifunctional dihydrofolate reductase-thymidylate synthase (Plasmodium falciparum K1, UniProt P13922, A16V/S108T); experiment: Inhibition constant against PfDHFR (Plasmodium falciparum dihydrofolate reductase) with double (A16V + S108T) mutations
Outline: (§2)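 Recombinant wild-type or mutant PfDHFR, expressed in bacteria (induction at 20 °C for 20 h) and purified on methotrexate-Sepharose. Spectrophotometric assay in 50 mM TES pH 7.0, 75 mM β-mercaptoethanol, 1 mg/mL BSA, with 100 μM each H2-folate and NADPH. Started with enzyme (0.6–1 nM). Ki from IC50 = Ki(1+[S]/Km), assuming competitive binding.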

[4] = target: Bifunctional dihydrofolate reductase-thymidylate synthase (Plasmodium falciparum K1, UniProt P13922, A16V); experiment: Inhibition constant against PfDHFR (Plasmodium falciparum dihydrofolate reductase) with single A16V mutation; outline: as §2
[5] = target: Bifunctional dihydrofolate reductase-thymidylate synthase (Plasmodium falciparum K1, UniProt P13922, S108T); experiment: Inhibition constant against PfDHFR (Plasmodium falciparum dihydrofolate reductase) with single S108T mutation; outline: as §2
[6] = target: Bifunctional dihydrofolate reductase-thymidylate synthase (Plasmodium falciparum K1, UniProt P13922); experiment: Inhibition constant against wild-type PfDHFR (Plasmodium falciparum dihydrofolate reductase); outline: as §2
[7] = target: Bifunctional dihydrofolate reductase-thymidylate synthase (Plasmodium falciparum K1, UniProt P13922, C59R/I164L/N51I/S108N); experiment: Inhibition constant against PfDHFR (Plasmodium falciparum dihydrofolate reductase) with quadruple (N51I + C59R + S108N + I164L) mutations; outline: as §2
[8] = target: Bifunctional dihydrofolate reductase-thymidylate synthase (Plasmodium falciparum K1, UniProt P13922, C59R/I164L/S108N); experiment: Inhibition constant against PfDHFR (Plasmodium falciparum dihydrofolate reductase) with triple (C59R + S108N + I164L) mutations; outline: as §2
[9] = target: Bifunctional dihydrofolate reductase-thymidylate synthase (Plasmodium falciparum K1) (UniProt P13922); experiment: Inhibition constant for PfDHFR (Plasmodium falciparum dihydrofolate reductase) with single S108T mutation; Not active; outline: as §1
[10] = target: Bifunctional dihydrofolate reductase-thymidylate synthase (Plasmodium falciparum K1) (UniProt P13922); experiment: Inhibition constant against wild-type PfDHFR (Plasmodium falciparum dihydrofolate reductase); Not active; outline: as §1
[11] = target: Bifunctional dihydrofolate reductase-thymidylate synthase (Plasmodium falciparum K1) (UniProt P13922); experiment: Inhibition constant for PfDHFR (Plasmodium falciparum dihydrofolate reductase) with double (A16V + S108T) mutations; Not active; outline: as §1
[12] = target: Bifunctional dihydrofolate reductase-thymidylate synthase (Plasmodium falciparum K1) (UniProt P13922); experiment: Inhibition constant for PfDHFR (Plasmodium falciparum dihydrofolate reductase) with triple (C59R + S108N + I164L) mutations; Not active; outline: as §1
[13] = target: Bifunctional dihydrofolate reductase-thymidylate synthase (Plasmodium falciparum K1) (UniProt P13922); experiment: Inhibition constant for PfDHFR (Plasmodium falciparum dihydrofolate reductase) with quadruple (N51I + C59R + S108N + I164L) mutations; Not active; outline: as §1
[14] = target: Bifunctional dihydrofolate reductase-thymidylate synthase (Plasmodium falciparum K1) (UniProt P13922); experiment: Inhibition constant for PfDHFR (Plasmodium falciparum dihydrofolate reductase) with single A16V mutation; Not active; outline: as §1
[15] = Determined the solubility of the compound; assay type: ADME; settings: read-out: S
[16] = target: Bifunctional dihydrofolate reductase-thymidylate synthase (Plasmodium falciparum K1) (UniProt P13922); experiment: Inhibition constant for resistant mutant PfDHFR (Plasmodium falciparum dihydrofolate reductase); Inactive; outline: as §1
[17] = target: Bifunctional dihydrofolate reductase-thymidylate synthase (Plasmodium falciparum K1) (UniProt P13922); experiment: Inhibition constant against wild-type PfDHFR (Plasmodium falciparum dihydrofolate reductase); Inactive; outline: as §1
[18] = target: Bifunctional dihydrofolate reductase-thymidylate synthase (Plasmodium falciparum K1) (UniProt P13922); experiment: Inhibition constant for PfDHFR (Plasmodium falciparum dihydrofolate reductase) with single S108T mutation at a concentration of 100 uM; Not active; outline: as §1
[19] = target: Bifunctional dihydrofolate reductase-thymidylate synthase (Plasmodium falciparum K1) (UniProt P13922); experiment: Inhibition constant for PfDHFR (Plasmodium falciparum dihydrofolate reductase) with double (A16V + S108T) mutations at a concentration of 100 uM; Not active; outline: as §1
[20] = target: Bifunctional dihydrofolate reductase-thymidylate synthase (Plasmodium falciparum K1) (UniProt P13922); experiment: Inhibition constant for PfDHFR (Plasmodium falciparum dihydrofolate reductase) with single A16V mutation at a concentration of 100 uM; Not active; outline: as §1
[21] = target: Bifunctional dihydrofolate reductase-thymidylate synthase (Plasmodium falciparum K1) (UniProt P13922); experiment: Inhibition constant for PfDHFR (Plasmodium falciparum dihydrofolate reductase) with triple (C59R + S108N + I164L) mutations at a concentration of 100 uM; Not active; outline: as §1
[22] = target: Bifunctional dihydrofolate reductase-thymidylate synthase (Plasmodium falciparum K1) (UniProt P13922); experiment: Inhibition constant against wild-type PfDHFR (Plasmodium falciparum dihydrofolate reductase) at a concentration of 100 uM; Not active; outline: as §1

Chain of Bifunctional dihydrofolate reductase-thymidylate synthase (Plasmodium falciparum K1, UniProt P13922) (P13922 whole entry): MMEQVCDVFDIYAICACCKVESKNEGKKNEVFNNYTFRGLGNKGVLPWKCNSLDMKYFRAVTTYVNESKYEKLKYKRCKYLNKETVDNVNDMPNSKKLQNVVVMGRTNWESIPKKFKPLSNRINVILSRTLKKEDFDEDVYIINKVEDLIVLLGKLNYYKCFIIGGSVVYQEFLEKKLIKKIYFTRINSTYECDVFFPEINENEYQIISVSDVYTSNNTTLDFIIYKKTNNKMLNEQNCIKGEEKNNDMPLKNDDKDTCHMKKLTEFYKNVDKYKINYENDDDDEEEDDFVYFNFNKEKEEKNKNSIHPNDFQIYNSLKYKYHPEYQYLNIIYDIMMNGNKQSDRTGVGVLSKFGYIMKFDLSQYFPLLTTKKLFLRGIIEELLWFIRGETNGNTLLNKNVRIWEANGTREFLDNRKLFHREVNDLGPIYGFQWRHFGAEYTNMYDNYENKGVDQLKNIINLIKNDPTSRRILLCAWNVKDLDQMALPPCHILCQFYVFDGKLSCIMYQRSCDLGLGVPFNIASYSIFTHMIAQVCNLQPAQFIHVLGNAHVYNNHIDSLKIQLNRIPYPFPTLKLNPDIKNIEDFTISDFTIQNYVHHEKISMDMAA
Chain of Bifunctional dihydrofolate reductase-thymidylate synthase (Plasmodium falciparum K1, UniProt P13922, C59R/I164L/N51I/S108N) (P13922 whole entry, looked up, stated change not applied): as the sequence (P13922 whole entry) above
Chain of Bifunctional dihydrofolate reductase-thymidylate synthase (Plasmodium falciparum K1) (P13922 whole entry, looked up): as the sequence (P13922 whole entry) above
Chain of Bifunctional dihydrofolate reductase-thymidylate synthase (Plasmodium falciparum K1, UniProt P13922, A16V/S108T) (P13922 whole entry, looked up, stated change not applied): as the sequence (P13922 whole entry) above
Chain of Bifunctional dihydrofolate reductase-thymidylate synthase (Plasmodium falciparum K1, UniProt P13922, C59R/I164L/S108N) (P13922 whole entry, looked up, stated change not applied): as the sequence (P13922 whole entry) above
Chain of Bifunctional dihydrofolate reductase-thymidylate synthase (Plasmodium falciparum K1, UniProt P13922, S108T) (P13922 whole entry, looked up, stated change not applied): as the sequence (P13922 whole entry) above
Chain of Bifunctional dihydrofolate reductase-thymidylate synthase (Plasmodium falciparum K1, UniProt P13922, A16V) (P13922 whole entry A16V): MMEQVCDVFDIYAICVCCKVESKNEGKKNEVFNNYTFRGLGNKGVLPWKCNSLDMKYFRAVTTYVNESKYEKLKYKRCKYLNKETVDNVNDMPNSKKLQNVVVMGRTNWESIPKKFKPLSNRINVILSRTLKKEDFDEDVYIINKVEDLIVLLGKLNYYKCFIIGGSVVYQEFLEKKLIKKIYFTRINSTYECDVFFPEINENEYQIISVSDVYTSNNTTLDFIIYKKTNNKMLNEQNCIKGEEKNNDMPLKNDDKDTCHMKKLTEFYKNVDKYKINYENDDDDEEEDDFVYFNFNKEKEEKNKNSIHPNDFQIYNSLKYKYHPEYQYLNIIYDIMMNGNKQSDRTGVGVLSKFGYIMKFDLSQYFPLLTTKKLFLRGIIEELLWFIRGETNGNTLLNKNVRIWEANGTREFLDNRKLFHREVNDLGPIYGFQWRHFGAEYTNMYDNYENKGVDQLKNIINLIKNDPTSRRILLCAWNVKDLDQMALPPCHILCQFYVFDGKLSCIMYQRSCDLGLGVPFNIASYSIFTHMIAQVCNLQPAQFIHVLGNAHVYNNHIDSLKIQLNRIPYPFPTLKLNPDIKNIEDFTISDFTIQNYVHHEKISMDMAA

| Structure (SMILES) | Ki [3] | Ki [4] | Ki [5] | Ki [6] | Ki [7] | Ki [8] | other results |
| --- | --- | --- | --- | --- | --- | --- | --- |
| Cc1nc(S)nc(O)c1Cc1c(F)cccc1Cl | – | – | – | – | – | – | IA [1]: inactive; IA [2]: inactive |
| NNc1nc2ccccc2nc1NN | 11.4 µM | 3.4 µM | 0.8 µM | 3.6 µM | 9.7 µM | 2.7 µM | – |
| NC(=O)Nc1ccc(Oc2ncc(C(F)(F)F)cc2Cl)cc1 | – | – | – | – | – | – | NA [9]: inactive; NA [10]: inactive; NA [11]: inactive; NA [12]: inactive; NA [13]: inactive; NA [14]: inactive |
| COC(=O)c1sccc1-c1ccc(/C(C)=N/NC(N)=O)o1 | 19.7 µM | 15.3 µM | 4.2 µM | – | 16 µM | 7.5 µM | – |
| N/C(=N\O)c1cccc(CS(=O)(=O)c2ccc(Cl)cc2)c1 | 106 µM | 38 µM | 30 µM | 102 µM | 34.5 µM | 105 µM | – |
| C=CCNC(=S)NNC(=O)c1cccn(Cc2cccc(Cl)c2)c1=O | 17 µM | 13 µM | 1.7 µM | 15.2 µM | 10.6 µM | 10 µM | – |
| N/N=C(\S)Nc1ccc(OCc2ccccc2)cc1 | 55.6 µM | 15.4 µM | 5.2 µM | 13.7 µM | 26.5 µM | 13.4 µM | – |
| N=C(S)N/N=C/c1ccc(Oc2ncc(C(F)(F)F)cc2Cl)cc1 | 34 µM | 6.8 µM | 2.3 µM | – | 9.3 µM | 12.5 µM | – |
| NC(=S)N/N=C/c1ccccc1 [PHENYLTHIOSEMICARBAZONE] | 50 µM | 29.6 µM | 9 µM | 23.6 µM | 37.2 µM | 28.9 µM | – |
| N=C(NO)c1ccc(Oc2cc(Cl)cc(Cl)c2)c([N+](=O)[O-])c1 | 9.8 µM | 36.8 µM | 4.2 µM | – | 32.6 µM | 22.2 µM | – |
| C/C(=N\N=C(/N)S)c1ccc(Oc2c(Cl)cncc2Cl)cc1 | 2.1 µM | 0.7 µM | 1 µM | 0.9 µM | 1.5 µM | 0.6 µM | – |
| NC(=O)NC(=O)Cc1ccccc1 | – | – | – | – | – | – | NA [9]: inactive; NA [10]: inactive; NA [11]: inactive; NA [12]: inactive; NA [13]: inactive; NA [14]: inactive |
| Nc1nccc(-c2csc(COc3ccc(Cl)cc3)n2)n1 | – | – | – | – | – | – | solubility [15]: 25 µM (≈ 7.97 µg/mL) |
| N=C(NO)c1ccc(CNC(=O)c2ccc(Cl)cc2)cc1 | 57 µM | 58 µM | 12.3 µM | 77.2 µM | 36.6 µM | 93 µM | – |
| NC(=O)Nc1ccc(Cc2ccc(NC(N)=O)cc2)cc1 | – | – | – | – | – | – | NA [9]: inactive; NA [10]: inactive; NA [11]: inactive; NA [12]: inactive; NA [13]: inactive; NA [14]: inactive |
| CC1(C)N=C(N)N=C(N)N1c1ccc(Cl)cc1 [CYCLOGUANIL] | 2.13 µM | 0.57 µM | 0.0016 µM | – | 0.73 µM | 1.14 µM | – |
| Sc1nnc(-c2ccccc2)c(-c2ccccc2)n1 | – | – | – | – | – | – | IA [16]: inactive; IA [17]: inactive |
| Oc1nnc(-c2ccccc2)c(-c2ccccc2)n1 | – | – | – | – | – | – | IA [16]: inactive; IA [17]: inactive |
| N=c1nc(N)nc(Nc2ccccc2)n1-c1ccccc1 | – | – | – | – | – | – | IA [16]: inactive; IA [17]: inactive |
| C/N=C(\S)NNC(=O)c1cccn(Cc2cccc(Cl)c2)c1=O | 13.6 µM | 5.9 µM | 1.8 µM | 11.3 µM | 19.4 µM | 7.1 µM | – |
| NC1=NC(c2ccccc2)C(C(=O)c2ccccc2)N1 (stereo not drawn) | – | – | – | – | – | – | NA [18]: inactive; NA [19]: inactive; NA [20]: inactive; NA [21]: inactive; NA [13]: inactive; NA [22]: inactive |
| CNC(=O)Nc1ccc(Cc2ccc(NC(=O)NC)cc2)cc1 | – | – | – | – | – | – | NA [9]: inactive; NA [10]: inactive; NA [11]: inactive; NA [12]: inactive; NA [13]: inactive; NA [14]: inactive |
| N/C(=N/O)c1ccc(Oc2c(Cl)cncc2Cl)cc1 | 6.2 µM | 23.6 µM | 16 µM | 25.2 µM | 27.8 µM | 24.4 µM | – |
